This is an account of results in ChEMBL document CHEMBL3244154, “Synthesis of 1-deaza-6-thioguanosine and 1-deaza-6-(methylthio)guanosine” (1978).

SMILES strings stand for the structures. Converted amounts (≈) assume the structure as drawn. The source made the active and inactive calls. The calls are words filed in the database; no cut-off is given here.

Assay [1] is described as follows: Cytotoxicity against human Hep2 cells. The assay is classed as functional. The settings on record: HEp-2, read-out: ED50 (the source's name). In a few lines:
(§1)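 Growth inhibition of cultured cells. Activity is expressed as ED50 in μg/mL.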

Assay [2] relates to KB. As to the kind of experiment: Cytotoxicity against human KB cells. It counts as functional. The settings on record: read-out: ED50 (the source's name). In a few lines: as §1
Assay [3] deals with L1210. Briefly: Antitumor activity against mouse L1210 cells assessed as increase in life span administered from day 1 to day 9 relative to control. It counts as functional. On the set-up: concentration or dose not given beside the values. An outline of the steps: (§2)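 In vivo assay in mice bearing leukemia L1210, dosed on days 1–9. Read-out is percent increase in life span of treated leukemic mice over untreated leukemic controls.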

Assay [4] has as its system KB. Briefly: Cytotoxicity against human KB cells in presence of 5-amino-1H-imidazole-4-carboxamide. It counts as functional, cell-based.
In assay [5] the test system is L1210. Briefly: Antitumor activity against mouse L1210 cells assessed as increase in life span at 14 to 75 mg/kg administered from day 1 to day 9 relative to control. The assay is classed as functional, organism-based.
For assay [6], the system named is HEp-2. Briefly: Cytotoxicity against human Hep2 cells in presence of 5-amino-1H-imidazole-4-carboxamide. The assay is classed as functional, cell-based.
In assay [7] the test system is L1210. As to the kind of experiment: Antitumor activity against mouse L1210 cells assessed as increase in life span at 33 mg/kg administered from day 1 to day 9 relative to control. It counts as functional. In a few lines:
as §2

In the case of `CSc1cc(NC(C)=O)nc2[nH]cnc12`, the EC50 in assay [1] and in assay [2] was greater than 22 µg/mL throughout. The Activity in assay [3] was less than 15%.
`Nc1cc(S)c2ncn([C@@H]3O[C@H](CO)[C@@H](O)[C@H]3O)c2n1`: the EC50 in assay [1] and in assay [2] was greater than 22 µg/mL in each case. Also, in assay [3], the Activity is less than 15%.
For the compound `Cc1ccc(S(=O)(=O)/N=c2\cc(Cl)c3ncn4c3n2C[C@H]2O[C@@H]4[C@@H]3OC(C)(C)O[C@@H]32)cc1`, the EC50 in assay [1] and in assay [2] was greater than 22 µg/mL each time. Moreover, in assay [3], the Activity is reported as less than 15%.
As to `Nc1cc(Cl)c2ncn([C@@H]3O[C@H](CO)[C@@H](O)[C@H]3O)c2n1`, the EC50 in assay [1] and in assay [2] was greater than 22 µg/mL each time. Further, the Activity in assay [3] is given as less than 15%.
With `Nc1cc(Cl)c2nc[nH]c2n1`, the outcome in assay [4], in assay [5] and in assay [6] was Active. In addition, the figures for the EC50 in assay [1] and in assay [2] were 0.3 µg/mL (≈ 1.78 µM) and 1 µg/mL (≈ 5.93 µM), respectively. For the same compound, the Activity in assay [7] came to 79%.
For `CSc1cc(N)nc2c1ncn2[C@@H]1O[C@H](CO)[C@@H](O)[C@H]1O`, the EC50 in assay [1] and in assay [2] was greater than 22 µg/mL each time. Besides, the Activity in assay [3] is on record as less than 15%.
As to `CC(=O)Nc1cc(Cl)c2nc[nH]c2n1`, the EC50 in assay [1] and in assay [2] was greater than 22 µg/mL throughout. In assay [3], the Activity is recorded as less than 15%.
With `CSc1cc(N)nc2[nH]cnc12`, the EC50 in assay [1] and in assay [2] was greater than 22 µg/mL in each case. In assay [3], the Activity is less than 15%.
